Sampled rows, rich in hits. Any-hit rate of the full collection: about 2.9%.
M1 ag parental: counter-screen for M1 agonists: effect in parental CHO-K1 cells; Fluo-8 calcium fluorescence; scaled to maximal ATP response, vehicle zero; activation, % at 3 µM; 360,000 tested, 0.48% active; in the data active means activation above about 15%;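 further: untransfected CHO-K1 host cells lacking M1 receptor as counterscreen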
CHO parental Ca: ATP-evoked calcium signal inhibitors, parental CHO, primary screen, counter-screen for OX1R antagonist project, cell-based, fluorescence, Fluo-8 calcium dye; parental CHO-K1, ATP-induced calcium, Fluo-8 fluorescence; inhibition, % at 5.6 µM; 330,000 tested, 0.63% active;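 active means inhibition above that plate's mean sample inhibition plus 3 SD, cut at about 26% in these data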;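 further: 0% = ATP-challenged DMSO wells and 100% = DMSO wells without ATP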
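Measured by: calcium-sensitive Fluo-8 fluorescence / Test system: CHO parental line / Controls: ATP-challenged DMSO wells low, unchallenged DMSO wells high / Measure: % inhibition / Compound: single nominal dose of 5.6 µM per compound / Replicates: single well per compound, no replicates / Reagent: ATP as calcium-mobilizing challenge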
OX1R antag-1: antagonists of human orexin 1 receptor (OX1R) | AID 485270, 2010 | 330,000 tested, 1.8% active | OX1R-expressing cells, FRET antagonist read-out | Orexin/Hypocretin receptor type 1 (Homo sapiens), O43613 | inhibition, % at 6.6 µM; in the data active means inhibition mostly above about 38%, no sharp cut-off; inactive means mostly below about 40%;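 further: 0% = agonist challenge alone and 100% = reference antagonist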
Target sequence (O43613 whole entry, looked up): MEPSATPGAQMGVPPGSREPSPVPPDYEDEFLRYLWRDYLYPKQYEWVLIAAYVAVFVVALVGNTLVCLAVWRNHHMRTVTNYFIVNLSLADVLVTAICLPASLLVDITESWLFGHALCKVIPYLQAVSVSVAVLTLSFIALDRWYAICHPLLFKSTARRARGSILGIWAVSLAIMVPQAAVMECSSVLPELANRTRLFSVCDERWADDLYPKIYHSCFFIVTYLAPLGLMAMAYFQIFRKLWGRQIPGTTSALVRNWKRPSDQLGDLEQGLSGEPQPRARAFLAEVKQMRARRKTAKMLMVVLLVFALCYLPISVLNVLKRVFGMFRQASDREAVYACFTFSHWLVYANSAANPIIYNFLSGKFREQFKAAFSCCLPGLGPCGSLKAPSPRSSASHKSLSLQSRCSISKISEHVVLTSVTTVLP
CHO-K1 Ca PAM: nonselective calcium activators in parental CHO-K1 cells, primary screen, counter-screen for M1 PAM project, cell-based, Fluo-8 calcium fluorescence, full deck, 1536-well; activation, % at 3 µM; 360,000 tested, 0.02% active; ATP EC20; 0% at ATP EC20, 100% at ATP max;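 active means activation above the run cutoff, the mean activation of all test compounds plus 3 SD, cut at about 40% in these data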;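 further: peak over basal fluorescence ratio in a 140 s read after ATP addition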
CHO-K1 Ca antag: counter-screen for M1 antagonists: effect in parental CHO-K1 cells | AID 602250 | inhibition, % at 3 µM | 360,000 tested, 0.6% active | ATP-induced calcium, Fluo-8 fluorescence;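 active means inhibition above a per-plate cutoff, the plate's mean sample inhibition plus 3 SD, cut at about 24% in these data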;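 further: 0% = DMSO plus EC80 ATP and 100% = DMSO alone without ATP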
OX1R antag-2: OX1R (HCRTR1) antagonists, primary screen, fluorescence, CHO/OX1R cells, Fluo-8 calcium, orexin A; Orexin/Hypocretin receptor type 1 (Homo sapiens), O43613; Fluo-8 calcium fluorescence; inhibition, % at 5 µM; 330,000 tested, 0.43% active;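 active means inhibition above its plate's threshold, mean inhibition of all tested compounds on the plate plus 3 SD, cut at about 37% in these data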;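 further: 0% = orexin A challenge wells and 100% = SB-334867-A antagonist wells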
Numbers without * were called inactive.

How did CCCNC(=O)C1(C)CCN(C(=O)c2sccc2C)C1 (stereo not drawn) do in these assays?
M1 ag parental: 0.2; CHO-K1 Ca PAM: 6.3; CHO-K1 Ca antag: 7.4

What do the screens show for `COc1ccc(-c2ccc(C(=O)N3CCN(C)CC3)c3occc23)c(C)c1`?
M1 ag parental: 0.1; CHO-K1 Ca PAM: -9.9; CHO-K1 Ca antag: 32.4*

How did Cc1nc2ccc(N=NC3=C(O)CC(C)(C)CC3=O)cc2s1 do in these assays?
M1 ag parental: 0.1; CHO parental Ca: -7.5; OX1R antag-1: 61.6*; CHO-K1 Ca PAM: -8.3; CHO-K1 Ca antag: -0.4; OX1R antag-2: 11.1

Results for COc1cc(OC)cc(C(=O)NCC2CCCN(Cc3cccc(C(C)=O)c3)C2)c1 (stereo not drawn) ?
M1 ag parental: -0.1; CHO parental Ca: -22.2; OX1R antag-1: 2.2; CHO-K1 Ca PAM: 17.6; CHO-K1 Ca antag: 2.4; OX1R antag-2: -31.2

What do the screens show for `CS(=O)(=O)c1cc([N+](=O)[O-])c(Sc2nc3ccccc3[nH]2)c([N+](=O)[O-])c1`?
M1 ag parental: 1.1; CHO parental Ca: 31.5*; OX1R antag-1: 39.0*; CHO-K1 Ca PAM: 6.7; CHO-K1 Ca antag: 5.8; OX1R antag-2: 22.3

Results for Cc1ccccc1C(=O)NNC(=S)NC(=O)c1cccs1 ?
M1 ag parental: 36.6*; CHO parental Ca: 20.9; OX1R antag-1: 0.3; CHO-K1 Ca PAM: -24.3; CHO-K1 Ca antag: 2.4; OX1R antag-2: 24.4

Results for N#CC1=C(N)NC(SCC(=O)c2ccc(Cl)cc2)=C(C#N)C12CCCC2 ?
M1 ag parental: 10.1; CHO parental Ca: 26.4; OX1R antag-1: 20.8; CHO-K1 Ca PAM: 18.4; CHO-K1 Ca antag: -18.7; OX1R antag-2: 53.1*

How did C[C@H](CO)N1C[C@H](C)[C@@H](CN(C)C(=O)NC2CCCCC2)Oc2c(NS(=O)(=O)c3ccc(F)cc3)cccc2C1=O do in these assays?
M1 ag parental: 0.2; CHO parental Ca: -18.8; OX1R antag-1: 4.7; CHO-K1 Ca PAM: 16.1; CHO-K1 Ca antag: -15.1; OX1R antag-2: -52.0

Results for O=C(N/N=C/c1ccccn1)c1ccc([N+](=O)[O-])cc1Cl ?
M1 ag parental: 0.0; CHO parental Ca: -2.3; OX1R antag-1: 19.3; CHO-K1 Ca PAM: -10.0; CHO-K1 Ca antag: 8.8; OX1R antag-2: -13.3

What do the screens show for `COc1ccc2cc(C(=O)/C=C/c3cc(OC)c(OC)c(OC)c3)ccc2c1`?
M1 ag parental: 2.8; CHO parental Ca: -18.6; OX1R antag-1: 69.6*; CHO-K1 Ca PAM: 16.9; CHO-K1 Ca antag: -16.5; OX1R antag-2: 23.6

Results for C/C(=N\NC(=O)c1cccnc1)c1cccc([N+](=O)[O-])c1 ?
M1 ag parental: 0.8; CHO parental Ca: -18.7; OX1R antag-1: 28.6; CHO-K1 Ca PAM: -16.1; CHO-K1 Ca antag: 13.8; OX1R antag-2: -22.9

Results for CNC(=O)Nc1cccc(-c2ccnc(C)n2)c1 ?
M1 ag parental: 19.9*; CHO parental Ca: 10.2; OX1R antag-1: 0.3; CHO-K1 Ca PAM: -2.0; CHO-K1 Ca antag: -2.3; OX1R antag-2: -4.9

Results for Cc1occc(=O)c1OC(=O)Nc1ccc(Cl)c(Cl)c1 ?
M1 ag parental: 11.9; CHO parental Ca: 70.4*; OX1R antag-1: 14.2; CHO-K1 Ca PAM: 6.0; CHO-K1 Ca antag: 29.2*; OX1R antag-2: 35.9

Results for Cc1cc2ccccn2c1C(=O)c1ccc(Cl)cc1 ?
M1 ag parental: -1.0; CHO parental Ca: -37.3; OX1R antag-1: 20.3; CHO-K1 Ca PAM: -5.3; CHO-K1 Ca antag: 3.8; OX1R antag-2: -16.6

What do the screens show for `O=[N+]([O-])c1ccc(/C=[N+](\[O-])[C@@H]2CCCC[C@@H]2/[N+]([O-])=C/c2ccc([N+](=O)[O-])o2)o1`?
M1 ag parental: -0.1; CHO parental Ca: -7.8; OX1R antag-1: 42.1*; CHO-K1 Ca PAM: -2.6; CHO-K1 Ca antag: -2.0; OX1R antag-2: -18.5

Results for CC(C)(C)NC(=O)CSc1nc2ccc(NC(=O)CSc3nnnn3Cc3ccccc3)cc2s1 ?
M1 ag parental: 5.9; CHO parental Ca: 37.3*; OX1R antag-1: 66.4; CHO-K1 Ca PAM: 11.8; CHO-K1 Ca antag: 16.3; OX1R antag-2: 41.6

How did COc1ccc2nc(NC(=O)Nc3cccc4ccccc34)sc2c1 do in these assays?
M1 ag parental: 0.5; CHO parental Ca: 5.4; OX1R antag-1: 41.7*; CHO-K1 Ca PAM: 8.1; CHO-K1 Ca antag: -8.3; OX1R antag-2: -13.6

Results for Cc1cc(C)c2cc(C#N)c(N3CCCN(C(=O)c4cnccn4)CC3)nc2c1 ?
M1 ag parental: -0.9; CHO parental Ca: -11.1; OX1R antag-1: 50.8*; CHO-K1 Ca PAM: -5.5; CHO-K1 Ca antag: -4.9; OX1R antag-2: -13.1

What do the screens show for `COC(=O)C(Nc1ccccc1Cl)(c1cc(C)c(O)c(C)c1)C(F)(F)F` (stereo not drawn)?
M1 ag parental: 0.1; CHO parental Ca: 4.8; OX1R antag-1: 35.2; CHO-K1 Ca PAM: -5.2; CHO-K1 Ca antag: 5.1; OX1R antag-2: 5.8

Results for Cc1ccc(C(OCC(O)CNCc2ccc(F)cc2)c2ccccc2)cc1 (stereo not drawn) ?
M1 ag parental: 17.4*; CHO parental Ca: 4.5; OX1R antag-1: -14.4; CHO-K1 Ca PAM: 11.5; CHO-K1 Ca antag: 35.6*; OX1R antag-2: -19.8

What do the screens show for `CC(C)CCNC(=O)CN(C)S(=O)(=O)c1cccc2nsnc12`?
M1 ag parental: 0.4; CHO parental Ca: -0.8; OX1R antag-1: 52.0; CHO-K1 Ca PAM: 9.8; CHO-K1 Ca antag: 1.5; OX1R antag-2: -42.0

Results for Cc1nn(-c2ccccc2)c(Cl)c1C(=O)NNC(=O)c1ccccc1O ?
M1 ag parental: 2.6; CHO parental Ca: -4.9; OX1R antag-1: 5.2; CHO-K1 Ca PAM: 16.6; CHO-K1 Ca antag: -15.5; OX1R antag-2: -23.0

Results for COc1ccc(OC)c(C(=O)c2ccc(C(=O)Nc3ccc4ccccc4c3)cc2)c1 ?
M1 ag parental: -0.1; CHO parental Ca: -9.8; OX1R antag-1: 24.2; CHO-K1 Ca PAM: -15.8; CHO-K1 Ca antag: 26.6*; OX1R antag-2: -13.4

Results for CCN(CC(=O)Nc1c(F)cccc1F)C(=O)CN1C(=O)c2ccccc2C1=O ?
M1 ag parental: 1.2; CHO parental Ca: -3.5; OX1R antag-1: 6.8; CHO-K1 Ca PAM: 11.6; CHO-K1 Ca antag: -4.2; OX1R antag-2: -7.2

What do the screens show for `CC(C)C(NS(=O)(=O)c1ccccc1)C(=O)NC1CCCC1` (stereo not drawn)?
M1 ag parental: 0.8; CHO parental Ca: -7.2; OX1R antag-1: 13.1; CHO-K1 Ca PAM: 5.0; CHO-K1 Ca antag: -16.2; OX1R antag-2: -3.3

What do the screens show for `O=C(c1cccc(Cl)c1)N1CCN(c2ccccn2)CC1`?
M1 ag parental: 0.6; CHO parental Ca: -7.4; OX1R antag-1: 12.0; CHO-K1 Ca PAM: -5.6; CHO-K1 Ca antag: 15.0; OX1R antag-2: -36.5

What do the screens show for `CC(/C=N/NC(=O)Cn1cnc2ccccc21)=C\c1ccccc1`?
M1 ag parental: 0.4; CHO parental Ca: -16.0; OX1R antag-1: 8.1; CHO-K1 Ca PAM: -9.1; CHO-K1 Ca antag: 27.3*; OX1R antag-2: -6.1

Screens as filed in PubChem BioAssay.
